Numbered stars: 1 amine (or outer) side, 2 acyl side, 3 side chain; on linkers, the order of the positions; unused ones are H or OH. Bridge positions count the residues as written; N and C are the ends. Square brackets hold non-standard residues; d marks the D form. Peptide text beside a SMILES is read from it. * marks the point of attachment. Orn(4R-OH,5R-OH) = O=C([C@H](C[C@@H](O)[C@@H](O)N[*:3])N[*:1])[*:2]; hTyr(3S-OH,4S-OH) = N[C@H](C(=O)O)[C@H](O)[C@@H](O)c1ccc(O)cc1; Pro(3S-OH,4S-Me) = C[C@H]1CN[C@H](C(=O)O)[C@H]1O; Benzoyl(4-octyloxy) = CCCCCCCCOc1ccc(C(=O)*)cc1; Hyp = O=C(O)[C@@H]1C[C@@H](O)CN1

The test system of assay [1] is Candida albicans. As to the kind of experiment: (§1) Minimum fungicidal concentration against Candida albicans MY 1055. The format is functional, organism-based. In a few lines:
(§2)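 Clinical isolates in yeast nitrogen base with 1% dextrose, inoculated with about 5×10^3 CFU per well. Drug was tested by 2-fold serial dilution from 128 to 0.06 µg/mL, with growth for 24 h at 35 °C. 1.5-µL aliquots were then spotted onto Sabouraud dextrose agar and incubated at 35 °C for 24 h. MFC was the lowest concentration giving fewer than five colonies per spot. Duplicate determinations.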

A short description of assay [2]: Inhibitory activity against glucan synthesis. The format is functional.
Assay [3] deals with Candida tropicalis. The assay is described as follows: (§3) Minimum fungicidal concentration against Candida tropicalis MY 1012. It counts as functional, organism-based. In a few lines: as §2
Assay [4] is filed under the species Homo sapiens. The assay is described as follows: Hemolytic potential was determined as the minimum lytic concentration against human red blood cells. The format is functional, cell-based. In a few lines:
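Compounds were serially diluted in water containing 10% DMSO and added to whole human blood, then incubated 2 h at 37 °C. Red cell lysis was scored visually, and the lowest lytic concentration was recorded.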

The species entered for assay [5] is Mus musculus. The assay is described as follows: Minimum effect dose required to reduce the number of colony forming units in per gram kidney of mice after being challenged, by tail vein injection, with 5 X l0e4 cells of Candida albicans (MY 1055). The format is functional. In short, it runs like this:
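DBA/2 mice (5 per dose level) were infected intravenously and dosed ip with vehicle sham or 1.5, 3.0 or 6.0 mg/kg twice daily for 4 days. On day 7 post-infection, kidneys were cultured on SDA (35 °C, 24 h) and CFU/g counted. MED99 is the dose giving ≥99% CFU/g reduction versus vehicle sham.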

In assay [6] the test system is Candida albicans. The assay is described as follows: (§4) Minimum fungicidal concentration against Candida albicans MY 1028. It counts as functional, organism-based. In a few lines:
as §2

Assay [7] is filed under the species Rattus norvegicus. As to the kind of experiment: Minimum effect dose required to reduce the number of alveolor cyst load in rat Pneumocystis carinii pneumonia assay. The format is functional. In a few lines:
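Immunosuppressed Sprague-Dawley rats with confirmed infection (5 per dose level) were dosed subcutaneously, 0.15 and 0.60 mg/kg twice daily for 4 days. On day 5, lungs were homogenized and cysts counted microscopically in a known amount of homogenate. MED90 is the dose giving ≥90% cyst reduction versus vehicle sham controls.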

In assay [8] the test system is Candida parapsilosis. The assay is described as follows: (§5) Minimum fungicidal concentration against Candida parapsilosis MY 1010. The format is functional, organism-based. In a few lines: as §2
For assay [9], the system named is Fungi. Described as §1. The format is functional, organism-based. In short, it runs like this:
as §2

In assay [10] the test system is Fungi. The assay is described as follows: Minimum fungicidal concentration against Candida pseudotropicalis MY 1100. It counts as functional, organism-based. In short, it runs like this: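 Clinical isolates were inoculated at about 5×10^3 CFU into yeast nitrogen base with 1% dextrose, with drug in 2-fold dilutions from 128 to 0.06 µg/mL, and grown 24 h at 35 °C. Then 1.5 µL aliquots were spotted on Sabouraud dextrose agar and held 24 h at 35 °C. MFC is the lowest concentration giving fewer than five colonies per spot, from duplicate determinations.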

Assay [11] deals with Fungi. The description is as §3. The format is functional, organism-based. In a few lines: as §2
The subject of assay [12] is Fungi. The assay is described as §4. The format is functional, organism-based. In short, it runs like this:
as §2

Assay [13] has as its system Fungi. The assay is described as §5. It counts as functional, organism-based. In short, it runs like this:
as §2

On to `CCCCCCCCOc1ccc(C(=O)N[C@H]2C[C@@H](O)[C@@H](O)NC(=O)[C@@H]3[C@@H](O)[C@@H](C)CN3C(=O)[C@H]([C@@H](C)O)NC(=O)[C@H]([C@H](O)[C@@H](O)c3ccc(O)cc3)NC(=O)[C@@H]3C[C@@H](O)CN3C(=O)[C@H]([C@@H](C)O)NC2=O)cc1` [CILOFUNGIN] ({Benzoyl(4-octyloxy)}-[Orn(4R-OH,5R-OH)]T[Hyp][hTyr(3S-OH,4S-OH)]T[Pro(3S-OH,4S-Me)]; lactam 1-C), for which the Concentration in [1] was 0.5 µg/mL; in [3], 0.25 µg/mL; in [4], over 400 µg/mL; in [6], 0.5 µg/mL; in [8], 16 µg/mL. In assay [2], this molecule returned an IC50 of 1000 nM. Besides, in assay [5], the MED99 was found to be 3 mg/kg. Also, the MED90 in assay [7] was over 2.5 mg/kg.
For the molecule `CCC(C)CC(C)CCCCCCCCC(=O)N[C@H]1C[C@@H](O)[C@@H](O)NC(=O)[C@@H]2[C@@H](O)CCN2C(=O)[C@H]([C@@H](O)CC(N)=O)NC(=O)[C@H]([C@H](O)[C@@H](O)c2ccc(O)cc2)NC(=O)[C@@H]2C[C@@H](O)CN2C(=O)[C@H]([C@H](C)O)NC1=O` (stereo not given in full), the Concentration was 0.25 µg/mL in assay [9]; 2 µg/mL in assay [10]; 0.06 µg/mL in assay [11]; over 400 µg/mL in assay [4]; 0.125 µg/mL in assay [12]; 4 µg/mL in [13]. This molecule registered an IC50 in assay [2] of 70 nM.

Values taken from ChEMBL document CHEMBL1126019, “Synthesis, stability, and biological evaluation of water-soluble prodrugs of a new echinocandin lipopeptide. Discovery of a potential clinical agent for the treatment of systemic candidiasis and Pneumocystis carinii pneumonia (PCP)” (J Med Chem, 1992).
